Data: article PMC8453750 (Clinical Pharmacology in Drug Development, 2021)

Legend:
CYP2C9 = conditions: recombinant human CYPs; cited from earlier work
CYP2C19 = conditions: recombinant human CYPs; cited from earlier work
[1] = cited from earlier work
[2] = Part 1 safety: treatment-emergent adverse events, labs, vital signs, ECG; type: in vivo, human
Outline: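 Part 1 had 12 healthy adults. They received a single fasted oral 20 mg dose of the test compound, then itraconazole oral solution 200 mg once daily for 14 days, with the test compound coadministered. TEAEs were recorded through 30 days after the last test-compound dose, coded with MedDRA v22.0 and graded by NCI CTCAE v5. Vital signs, hematology/chemistry/urinalysis and 12-lead ECG were also assessed. All were summarised descriptively.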

[3] = Part 1: mobocertinib-itraconazole DDI study, plasma PK; type: in vivo, human; conditions: for AUC(0-inf) / Cmax / half-life: human, plasma, oral; for AUC(0-inf): AUC0-∞; for half-life: t½; for AUC0-∞, Geometric LS Mean Ratio (90%CI) (Test/Reference) / Cmax, Geometric LS Mean Ratio (90%CI) (Test/Reference): mobocertinib 20 mg + itraconazole vs mobocertinib alone
Outline: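 Nonsmoking adults aged 18–55 (n = 12) took a single oral capsule dose of 20 mg fasted, with a meal at least 4 h postdose. This was repeated with itraconazole solution 200 mg once daily on an empty stomach over 14 days, after a 4-day lead-in. Plasma was sampled predose to 168 h, adding 192 and 240 h with itraconazole. Parent and two metabolites were measured by LC-MS/MS (LLOQ 0.100 ng/mL). Analysis was noncompartmental, with ln-transformed geometric LSM ratios and 90% CI.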

CYP2B6 = conditions: recombinant human CYPs; cited from earlier work
[4] = preclinical data; ref data on file; Millennium Pharmaceuticals, Inc.; cited from earlier work
CYP1A2 = conditions: recombinant human CYPs; cited from earlier work
[5] = cited from earlier work; remark: listed apart in the source
CYP2C8 = conditions: recombinant human CYPs; cited from earlier work
CYP3A4/5 = conditions: recombinant human CYPs; cited from earlier work
CYP2D6 = conditions: recombinant human CYPs; cited from earlier work
[6] = Part 2: mobocertinib-rifampin DDI study, plasma PK; type: in vivo, human
[7] = Part 2 safety: treatment-emergent adverse events, labs, vital signs, ECG; type: in vivo, human
Outline: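 Part 2 had 12 healthy adults. They received a single fasted oral 160 mg dose of the test compound, then rifampin 600 mg once daily, with a 7-day lead-in before coadministration and 6 days of continued dosing afterwards. TEAEs were recorded through 30 days after the last test-compound dose, coded with MedDRA v22.0 and graded by NCI CTCAE v5. Vital signs, hematology/chemistry/urinalysis and 12-lead ECG were also assessed. All were summarised descriptively.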

[8] = Mobocertinib 20 mg + Itraconazole, part 1
[9] = Mobocertinib 20 mg Alone, part 1
[10] = 20 mg, Arithmetic Means (SD), mobocertinib 20 mg alone (reference), footnote a: mean (%CV)
[11] = 20 mg, Geometric Means (%CV), mobocertinib 20 mg alone (reference)
[12] = Arithmetic Means (SD), mobocertinib 20 mg + itraconazole 200 mg once daily (test), footnote a: mean (%CV)
[13] = Geometric Means (%CV), mobocertinib 20 mg + itraconazole 200 mg once daily (test)
[14] = itraconazole and mobocertinib 20 mg vs mobocertinib alone
[15] = itraconazole plus mobocertinib 20 mg vs mobocertinib alone
[16] = mobocertinib 160 mg + rifampin vs mobocertinib alone
[17] = rifampin plus mobocertinib 160 mg
[18] = Mobocertinib 160 mg + Rifampin, part 2
[19] = Mobocertinib 160 mg Alone, part 2

In the case of `C=CC(=O)Nc1cc(Nc2ncc(C(=O)OC(C)C)c(-c3cn(C)c4ccccc34)n2)c(OC)cc1N(C)CCN(C)C` [Mobocertinib], the “Percent contribution of enzyme to metabolism” value (“Percent contribution of enzyme” for short) (CYP2C9) is listed as less than 2%, the “Percent contribution of enzyme” value (CYP2C19) is listed as less than 2% and the “Accumulation of systemic exposure after repeat dosing” value ([1]; 20 to 120 mg once daily, patients with NSCLC) is listed as “moderate accumulation”. For the same compound, the “Recommended phase 2 dose” value ([1]; dose escalation, patients with NSCLC) was 160 mg once daily, the “Dose proportionality of Cmax and AUC0-24” value ([1]; dose range 5 to 180 mg once daily) was “increased in a dose‐proportional manner” and the Median tmax ([1]; once-daily administration, patients with NSCLC) was 4 hours postdose. For the same compound, the “TEAE: Back pain” value [2, 8] was 1 (8) n (%), the “TEAE: Chest discomfort” value [2, 8] was 0 n (%) and the “TEAE: Diarrhea” value [2, 8] was 2 (17) n (%). The “TEAE: Dry skin” value [2, 8] was 0 n (%), the “TEAE: Dry throat” value [2, 8] was 0 n (%) and the “TEAE: Headache” value [2, 8] was 1 (8) n (%). For the same compound, the “TEAE: Nausea” value [2, 8] was 0 n (%), the “TEAE: Oropharyngeal pain” value [2, 8] was 0 n (%) and the “TEAE: Pruritus” value [2, 8] was 0 n (%). The “TEAE: Pruritus generalized” value [2, 8] was 0 n (%), the “TEAE: Rash” value [2, 8] was 0 n (%) and the “Volunteers with TEAEs” value [2, 8] was 4 (33) n (%). The “Volunteers without TEAEs” value [2, 8] was 8 (67) n (%), the “TEAE: Back pain” value [2, 9] was 0 n (%) and the “TEAE: Chest discomfort” value [2, 9] was 0 n (%). For the same compound, the “TEAE: Diarrhea” value [2, 9] was 0 n (%), the “TEAE: Dry skin” value [2, 9] was 1 (8) n (%) and the “TEAE: Dry throat” value [2, 9] was 0 n (%). For the same compound, the “TEAE: Headache” value [2, 9] was 0 n (%), the “TEAE: Nausea” value [2, 9] was 0 n (%) and the “TEAE: Oropharyngeal pain” value [2, 9] was 0 n (%). For the same compound, the “TEAE: Pruritus” value [2, 9] was 0 n (%), the “TEAE: Pruritus generalized” value [2, 9] was 0 n (%) and the “TEAE: Rash” value [2, 9] was 0 n (%). The “Volunteers with TEAEs” value [2, 9] was 1 (8) n (%), the “Volunteers without TEAEs” value [2, 9] was 11 (92) n (%) and the “TEAE: Back pain” value ([2]; Part 1 Overall) was 1 (8) n (%). The “TEAE: Chest discomfort” value ([2]; Part 1 Overall) was 0 n (%), the “TEAE: Diarrhea” value ([2]; Part 1 Overall) was 2 (17) n (%) and the “TEAE: Dry skin” value ([2]; Part 1 Overall) was 1 (8) n (%). For the same compound, the “TEAE: Dry throat” value ([2]; Part 1 Overall) was 0 n (%), the “TEAE: Headache” value ([2]; Part 1 Overall) was 1 (8) n (%) and the “TEAE: Nausea” value ([2]; Part 1 Overall) was 0 n (%). For the same compound, the “TEAE: Oropharyngeal pain” value ([2]; Part 1 Overall) was 0 n (%), the “TEAE: Pruritus” value ([2]; Part 1 Overall) was 0 n (%) and the “TEAE: Pruritus generalized” value ([2]; Part 1 Overall) was 0 n (%). The “TEAE: Rash” value ([2]; Part 1 Overall) was 0 n (%), the “Volunteers with TEAEs” value ([2]; Part 1 Overall) was 5 (42) n (%) and the “Volunteers without TEAEs” value ([2]; Part 1 Overall) was 7 (58) n (%). The “Changes in laboratory parameters, vital signs, or ECGs” value ([2]; part 1) was “no apparent or consistent treatment‐related changes”, the “Deaths, serious TEAEs, discontinuations” value ([2]; part 1) was “No deaths, serious TEAEs, or discontinuations” and the Tolerability ([2]; single oral dose 20 mg with itraconazole, healthy volunteers) was “generally well tolerated”. The AUC(0-inf) [3, 10] was 113 ng·h/mL, the AUC(0-inf) [3, 11] was 106 ng·h/mL and the Cmax [3, 10] was 5.78 ng/mL. For the same compound, the Cmax [3, 11] was 5.52 ng/mL, the half-life [3, 10] was 21.5 h and the half-life [3, 11] was 21.2 h. The AUC(0-inf) [3, 12] was 907 ng·h/mL, the AUC(0-inf) [3, 13] was 892 ng·h/mL and the Cmax [3, 12] was 21.5 ng/mL. It also gave a Cmax [3, 13] of 21.1 ng/mL, a half-life [3, 12] of 54.7 h and a half-life [3, 13] of 53.9 h. The “Increase in plasma AUC0-∞” value [3, 14] was 743%, the “Increase in plasma Cmax” value [3, 14] was “≈ 283%” and the “Increase in geometric mean t½” value [3, 15] was 154%. For the same compound, the “Median tmax reached later” value [3, 15] was 2 h, the “AUC0-∞, Geometric LS Mean Ratio (90%CI) (Test/Reference)” value [3] was 8.43 (7.02‐10.12) and the “Cmax, Geometric LS Mean Ratio (90%CI) (Test/Reference)” value [3] was 3.83 (3.25‐4.50). For the same compound, the “AUC0-∞, Geometric LS Mean Ratio (90%CI) (Test/Reference)” value ([3]; listed as mobocertinib) was 8.43, the “Cmax, Geometric LS Mean Ratio (90%CI) (Test/Reference)” value ([3]; listed as mobocertinib) was 3.83 and the “Percent contribution of enzyme” value (CYP2B6) was less than 2%. For the same compound, the Mutagenicity / genotoxicity [4] was “neither mutagenic nor genotoxic”, the “Percent contribution of enzyme” value (CYP1A2) was less than 2% and the “Effect of a low-fat meal on absorption” value [5] was “no apparent effect”. The “Excreted unchanged in urine” value ([5]; renal elimination) was less than 1.2%, the Mean half-life ([5]; single oral doses, healthy volunteers) was 20 h and the “Percent contribution of enzyme” value (CYP2C8) was less than 2%. For the same compound, the “Percent contribution of enzyme” value (CYP3A4/5) was greater than 90%, the “Percent contribution of enzyme” value (CYP2D6) was less than 2% and the “AUC0-∞, Geometric LS Mean Ratio (90%CI) (Test/Reference)” value [6, 16] was 0.04 (0.03‐0.05). The “Cmax, Geometric LS Mean Ratio (90%CI) (Test/Reference)” value [6, 16] was 0.05 (0.04‐0.07), the “AUC0-∞, Geometric LS Mean Ratio (90%CI) (Test/Reference)” value ([6]; mobocertinib 160 mg + rifampin vs mobocertinib alone, listed as mobocertinib) was 0.04 and the “Plasma AUC0-∞ as % of value following mobocertinib alone” value [6, 17] was roughly 4%. For the same compound, the “Plasma Cmax as % of value following mobocertinib alone” value [6, 17] was “approximately 5%”, the “Reduction in geometric mean t½” value ([6]; rifampin plus mobocertinib 160 mg vs mobocertinib alone) was 29% and the “TEAE: Back pain” value [7, 18] was 1 (8) n (%). For the same compound, the “TEAE: Chest discomfort” value [7, 18] was 2 (17) n (%), the “TEAE: Diarrhea” value [7, 18] was 3 (25) n (%) and the “TEAE: Dry skin” value [7, 18] was 0 n (%). For the same compound, the “TEAE: Dry throat” value [7, 18] was 0 n (%), the “TEAE: Headache” value [7, 18] was 2 (17) n (%) and the “TEAE: Nausea” value [7, 18] was 2 (17) n (%). The “TEAE: Oropharyngeal pain” value [7, 18] was 2 (17) n (%), the “TEAE: Pruritus” value [7, 18] was 2 (17) n (%) and the “TEAE: Pruritus generalized” value [7, 18] was 0 n (%). The “TEAE: Rash” value [7, 18] was 2 (17) n (%), the “Volunteers with TEAEs” value [7, 18] was 10 (83) n (%) and the “Volunteers without TEAEs” value [7, 18] was 2 (17) n (%). For the same compound, the “TEAE: Back pain” value [7, 19] was 1 (8) n (%), the “TEAE: Chest discomfort” value [7, 19] was 0 n (%) and the “TEAE: Diarrhea” value [7, 19] was 2 (17) n (%). The “TEAE: Dry skin” value [7, 19] was 3 (25) n (%), the “TEAE: Dry throat” value [7, 19] was 2 (17) n (%) and the “TEAE: Headache” value [7, 19] was 1 (8) n (%). The “TEAE: Nausea” value [7, 19] was 1 (8) n (%), the “TEAE: Oropharyngeal pain” value [7, 19] was 0 n (%) and the “TEAE: Pruritus” value [7, 19] was 0 n (%). The “TEAE: Pruritus generalized” value [7, 19] was 2 (17) n (%), the “TEAE: Rash” value [7, 19] was 0 n (%) and the “Volunteers with TEAEs” value [7, 19] was 9 (75) n (%). For the same compound, the “Volunteers without TEAEs” value [7, 19] was 3 (25) n (%), the “TEAE: Back pain” value ([7]; Part 2 Overall) was 2 (17) n (%) and the “TEAE: Chest discomfort” value ([7]; Part 2 Overall) was 2 (17) n (%). For the same compound, the “TEAE: Diarrhea” value ([7]; Part 2 Overall) was 4 (33) n (%), the “TEAE: Dry skin” value ([7]; Part 2 Overall) was 3 (25) n (%) and the “TEAE: Dry throat” value ([7]; Part 2 Overall) was 2 (17) n (%). For the same compound, the “TEAE: Headache” value ([7]; Part 2 Overall) was 3 (25) n (%), the “TEAE: Nausea” value ([7]; Part 2 Overall) was 3 (25) n (%) and the “TEAE: Oropharyngeal pain” value ([7]; Part 2 Overall) was 2 (17) n (%). For the same compound, the “TEAE: Pruritus” value ([7]; Part 2 Overall) was 2 (17) n (%), the “TEAE: Pruritus generalized” value ([7]; Part 2 Overall) was 2 (17) n (%) and the “TEAE: Rash” value ([7]; Part 2 Overall) was 2 (17) n (%). For the same compound, the “Volunteers with TEAEs” value ([7]; Part 2 Overall) was 11 (92) n (%), the “Volunteers without TEAEs” value ([7]; Part 2 Overall) was 1 (8) n (%) and the “Changes in laboratory parameters, vital signs, or ECGs” value ([7]; part 2) was “no apparent or consistent treatment‐related changes”. For the same compound, the “Deaths, serious TEAEs, discontinuations” value ([7]; part 2) was “No deaths, serious TEAEs, or discontinuations” and the Tolerability ([7]; single oral dose 160 mg with rifampin, healthy volunteers) was “generally well tolerated”.
